High-throughput results (PubChem)
Sampled rows, rich in hits. Any-hit rate of the full collection: about 5.5%.
Yeast lifespan up: extends the lifespan of yeast. S. cerevisiae growth with nicotinamide, OD615; deaD strain in restrictive glucose medium. inhibition of the nicotinamide effect, % at 10 µM. hit rate 0.68% among 130,000. AID 775;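 active means inhibition above a set limit, placed 3 SD over the median of all compounds, cut at about 26% in these data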;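 further: 0% = nicotinamide-treated wells and 100% = cells grown without nicotinamide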
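System: DeaD-strain S. cerevisiae / Buffer or medium: CSMM-D, restrictive glucose (dextrose) synthetic minimal medium / Probe or stimulus: nicotinamide, 1.5 mM, co-present with compound / Compound: one concentration, 10 µM, DMSO 0.25% / Incubation: 48 h compound exposure at 30 °C, humidified / Technique: optical density (absorbance) at 615 nm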
WT yeast gro inh: growth inhibition of WT yeast, mitochondrial fusion screen | hit rate 2.1% among 190,000 | mitochondrial fusion phenotypic screen, WT strain | AID 1362 | inhibition, % at 10 µM; in the data active means inhibition above about 58%; tested in S. cerevisiae
RAM network inh: blocks the yeast RAM network; S. cerevisiae dse1pr::URA3 reporter, 5-FOA growth OD615, 2 d; analog-sensitive cbk1-as2 kinase mutant strain; AID 868; hit rate 1.8% among 190,000; inhibition, % at 50 µM;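 active means inhibition above a set limit, 3 SD over mean compound inhibition, cut at about 8.4% in these data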;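 further: 0% = DMSO-only wells with no growth and 100% = 10 µM 1-NA-PP1 full growth; inhibition rescues growth on 5-FOA so higher OD means more RAM inhibition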
Cl transport mod: modulators of human KCC2 chloride dependent transport; Q9H2X9; KCC2 cells, thallium flux FluoZin-2 fluorescence; B-score of Tl+ flux slope (higher = more flux/activation; lower = inhibition) at 10 µM; hit rate 2.2% among 190,000;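 active means thallium flux slope and its plate-corrected score both differing from the plate sample mean at a set confidence after two filtering rounds, in either direction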;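 further: slope of fluorescence scaled to starting intensity during 10 to 20 s after thallium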
Target sequence (Q9H2X9 whole entry, looked up): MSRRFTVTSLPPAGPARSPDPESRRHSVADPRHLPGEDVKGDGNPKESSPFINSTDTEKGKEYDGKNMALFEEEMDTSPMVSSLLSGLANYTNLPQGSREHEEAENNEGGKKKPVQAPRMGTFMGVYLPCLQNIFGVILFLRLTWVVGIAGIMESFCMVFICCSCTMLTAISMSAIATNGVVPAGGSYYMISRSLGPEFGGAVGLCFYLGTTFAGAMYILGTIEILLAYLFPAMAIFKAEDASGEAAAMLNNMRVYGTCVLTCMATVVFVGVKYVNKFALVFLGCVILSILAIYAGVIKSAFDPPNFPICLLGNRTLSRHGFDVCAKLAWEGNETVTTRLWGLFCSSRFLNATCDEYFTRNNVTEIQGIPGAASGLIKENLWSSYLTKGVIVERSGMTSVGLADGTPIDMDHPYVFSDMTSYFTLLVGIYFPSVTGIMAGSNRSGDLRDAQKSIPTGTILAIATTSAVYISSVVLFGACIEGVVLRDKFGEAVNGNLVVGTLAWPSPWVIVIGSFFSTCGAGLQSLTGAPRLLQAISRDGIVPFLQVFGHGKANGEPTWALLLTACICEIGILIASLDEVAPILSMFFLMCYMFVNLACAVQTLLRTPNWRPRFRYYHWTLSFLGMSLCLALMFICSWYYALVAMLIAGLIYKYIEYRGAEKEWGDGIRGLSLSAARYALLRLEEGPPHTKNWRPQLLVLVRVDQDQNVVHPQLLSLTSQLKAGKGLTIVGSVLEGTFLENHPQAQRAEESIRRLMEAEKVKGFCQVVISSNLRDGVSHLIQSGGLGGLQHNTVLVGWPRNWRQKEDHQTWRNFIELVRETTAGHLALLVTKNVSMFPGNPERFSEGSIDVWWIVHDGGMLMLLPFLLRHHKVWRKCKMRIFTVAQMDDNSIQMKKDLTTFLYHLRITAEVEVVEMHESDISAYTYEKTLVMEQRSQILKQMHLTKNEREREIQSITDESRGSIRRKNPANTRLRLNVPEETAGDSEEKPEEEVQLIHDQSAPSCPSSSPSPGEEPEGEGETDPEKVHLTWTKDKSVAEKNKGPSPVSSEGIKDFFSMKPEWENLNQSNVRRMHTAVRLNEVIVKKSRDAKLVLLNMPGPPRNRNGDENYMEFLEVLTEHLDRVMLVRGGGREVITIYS
BB579 growth dn: reduces growth of yeast BB579 in restrictive medium | AID 804 | hit rate 0.51% among 140,000 | inhibition, % at 10 µM | S. cerevisiae BB579 growth, OD615, 48 h;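 active means inhibition above a set limit, 3 SD over the mean compound inhibition, cut at about 44% in these data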
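Test system: DeaD yeast strain BB579 / Buffer or medium: restrictive glucose-based CSMM-D medium / Doses: single 10 µM dose / Schedule: 4 h cell preincubation, 48 h compound exposure, 30 °C humidified / Technique: culture absorbance at 615 nm / Controls: amphotericin B positive control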
KCC2 secondary: KCC2 (human) modulation, secondary assay | normalised thallium flux (F/F0 slope) at 10 µM | shares compounds with Cl transport mod | HEK293-KCC2, thallium flux, FluoZin2 fluorescence; active compounds read high | hit rate 15% among 3,700;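 active means thallium flux slope above the same plate's solvent-only control mean plus 3 SD; inconclusive means the two replicate wells disagree; inactive means no significant difference from solvent-only control wells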
KCC2 bumet counter: thallium flux despite bumetanide block in KCC2 cells, secondary assay 3 | HEK293-KCC2 + bumetanide/ouabain, thallium flux FluoZin2; active compounds read high | AID 1714 | normalized thallium flux at 10 µM | hit rate 49% among 3,700 | shares compounds with Cl transport mod;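 active means thallium entry rate above the same plate's blocked-transporter control wells by more than 3 SD; inconclusive means the two repeat wells disagree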;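 further: raw slope of fluorescence over initial fluorescence between 10 and 20 s after thallium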
KCC2 sec2: confirmation of human KCC2 transport modulators. shares compounds with Cl transport mod. hit rate 23% among 3,700. normalized thallium flux at 10 µM. HEK293-KCC2, thallium flux FluoZin2 fluorescence; actives lie on both sides; F/F0 rise rate, 10–20 s post-thallium;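 active means thallium flux slope more than 3 SD above or below the plate's solvent-only control mean, mostly below; inconclusive means the two repeat wells disagreed; inactive means no significant shift from solvent-only controls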;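 further: raw slope with 0.1% DMSO as baseline and bumetanide as block control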
HEK293 Tl flux: acts in parental HEK cells, KCC2 counter-screen. shares compounds with Cl transport mod. HEK293 parental cells, thallium flux FluoZin2, ouabain; baseline-ratio fluorescence slope, 10–20 s after thallium. thallium flux rate (normalised fluorescence) at 10 µM. hit rate 46% among 3,700. AID 1716;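 active means thallium flux rate significantly above the same plate's solvent-only control wells, beyond their mean plus 3 SD; inconclusive means the two replicate wells gave conflicting results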
KCC2 retest ouab: KCC2 (human) modulation, ouabain retest. raw Tl+ flux slope (below DMSO = inhibition, above = activation) at 10 µM. shares compounds with Cl transport mod. hit rate 48% among 3,700. HEK293-KCC2, thallium flux FluoZin2 fluorescence; bidirectional: low = inhibitor, high = activator;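 active means thallium flux slope beyond 3 SD from same-plate DMSO control mean in most replicates, usually higher, sometimes lower; inconclusive means repeat tests gave conflicting results; inactive means no significant difference from controls in most replicates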;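 further: slope of initial-normalized fluorescence between seconds 10 and 20 after thallium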
HEK counter2: counter-screen for KCC2 modulators: effect in parental HEK293 cells. thallium flux FluoZin-2 fluorescence slope. thallium flux slope at 10 µM. hit rate 33% among 3,700. AID 1718. shares compounds with Cl transport mod;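 active means thallium flux slope above the same plate's solvent-control mean plus 3 SD in both duplicate wells; inconclusive means duplicate wells that disagreed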;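 further: run without ouabain in cells lacking the KCC2 cotransporter; slope of fluorescence scaled to its starting value between 10 and 20 s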
An asterisk follows results filed as active; ? = inconclusive; / = no result shown.

SMILES | Yeast lifespan up | WT yeast gro inh | RAM network inh | Cl transport mod | BB579 growth dn | KCC2 secondary | KCC2 bumet counter | KCC2 sec2 | HEK293 Tl flux | KCC2 retest ouab | HEK counter2
NC(=O)c1ccccc1NC(=O)Nc1cccc2ccccc12 | / | -18 | 4 | -4.1* | / | ? | 0.0063 | 0.029 | 0.006 | 0.019 | 0.0095
c1cnc2c(SCc3ccc(-c4nnco4)cc3)cccc2c1 | -23 | 12 | 0 | -5.7* | -31 | 0.011 | 0.015* | 0.035 | 0.0041 | 0.021* | 0.012
CCOc1ccc2c(c1)c(N=NC(N)=S)c(O)n2C | / | / | / | 8.2* | / | ? | 0.035* | 0.039 | 0.015* | 0.027 | 0.012*
COc1ccc(-n2cc(-c3ccc(Cl)cc3)[nH]c2=S)cc1 | / | / | / | 5.7* | / | 0.025* | 0.013* | 0.03 | 0.0093* | 0.019 | 0.011
O=C(c1ccccc1)c1cc([N+](=O)[O-])ccc1N1CCOCC1 | 7 | -20 | 1 | 1.2 | -39 | / | / | / | / | / | /
CCCCCCN(C(=O)CCCCCN1C(=O)NC(c2ccc(-c3ccccc3)cc2)C(C(=O)OCc2ccccc2)=C1C)C(C(=O)NCCCC)c1ccccc1 (stereo not drawn) | / | / | / | -0.72 | / | / | / | / | / | / | /
O=C(CSc1nccc2ccccc12)N1CCN(c2ccccn2)CC1 | -5 | 12 | 1 | -3.3* | -14 | 0.0066 | 0.0045 | 0.027 | 0.0076 | 0.015* | 0.01
O=C(Cn1nc(-c2ccccc2)ccc1=O)NCc1ccc2c(c1)OCO2 | -8 | 17 | 3 | -3.3* | -61 | 0.0051 | ? | 0.025* | 0.0077 | ? | 0.011
CSc1nc2sc3c(c2c(=O)n1C1CCCCC1)CCN(C)C3 | 8 | -17 | 0 | 0.32 | -30 | 0.016 | 0.0039 | 0.031 | 0.0079 | 0.016 | 0.01
O=C(NC(=S)NCC1CCCO1)c1ccc(Br)o1 (stereo not drawn) | / | 11 | -1 | 51* | / | 0.0081 | 0.049* | 0.045* | 0.037* | 0.043* | 0.032*
O=C(NCCCCNC(=O)C(F)(F)F)C(F)(F)F | / | 1 | 2 | 0.77 | / | / | / | / | / | / | /
O=C(N/N=C/c1ccc2cccc(OCc3ccccc3)c2n1)c1ccc(Cl)cc1 | -1 | 4 | 3 | 4.9* | -47 | 0.022* | 0.048* | 0.031 | 0.014* | 0.025* | ?
CCn1cc(C2=NOC(C(=O)Nc3cc(C)nn3-c3ccccc3)C2)c(C)n1 (stereo not drawn) | -11 | 10 | 1 | 4.6* | -28 | 0.011 | ? | 0.034 | 0.0082 | 0.022 | 0.011
CN(C)CCCNc1ccc(S(N)(=O)=O)cc1[N+](=O)[O-] | 3 | -15 | 1 | 2.8* | -26 | 0.01 | 0.0058 | 0.033 | 0.0088 | 0.02 | 0.011
O=[N+]([O-])c1ccc(NC(=S)NCCc2ccc(F)cc2)cc1 | -7 | 85* | -1 | -6.1* | -10 | 0.0069 | 0.0038 | 0.021* | 0.0052* | 0.01* | 0.008*
CCNc1ccc(P(=O)(c2ccccc2)c2ccccc2)cc1 | / | -19 | 1 | -1.1 | / | / | / | / | / | / | /
Cc1onc(-c2ccccc2)c1C(=O)NC(=S)Nc1sc2c(c1C#N)CCC(C)C2 (stereo not drawn) | -1 | -2 | 1 | 21* | -24 | ? | 0.058* | ? | 0.024* | 0.037* | 0.025*
C(=N\NC1=Nc2cccc3cccc1c23)/c1cccnc1 | / | 10 | 2 | -3.8* | / | 0.0065 | ? | 0.029 | 0.0071 | 0.016* | 0.01
Cc1ccc(C2N(c3ccccc3)C(=S)N3CCCN23)cc1 (stereo not drawn) | 4 | -8 | 2 | / | -24 | 0.0083 | 0.0049 | 0.034 | 0.0037 | 0.02 | 0.011
O=C(Nc1nc(-c2nc3ccccc3s2)cs1)C1COc2ccccc2O1 (stereo not drawn) | 0 | 18 | 2 | 2.5* | -37 | 0.0068 | 0.0083* | 0.029 | ? | 0.02 | 0.011*
O=C(CSc1ncccc1-c1nc2ccccc2[nH]1)N1CCN(c2ccccc2F)CC1 | -23 | 6 | 5 | -4* | -43 | 0.006 | 0.005 | 0.025* | 0.0072 | ? | 0.0099
O=S(=O)(c1ccccc1)N1CCn2c(nc3ccccc32)C1 | -8 | 4 | 1 | / | 7 | 0.0088 | ? | 0.034 | 0.0074 | 0.018 | 0.011
O=C(O)c1cc(-c2ccc(/C=N/N3C(=O)C4C5C=CC(CC5)C4C3=O)o2)ccc1Cl (stereo not drawn) | / | -5 | 3 | -9.7* | / | 0.0086 | ? | 0.03 | 0.007 | 0.035 | 0.0095
CN(C)S(=O)(=O)Oc1ccsc1C(=O)Nc1cccc(Cl)c1 | -11 | 20 | 3 | -1.2 | -3 | / | / | / | / | / | /
O=C(Nc1cccnc1)Nc1ccc2c(c1)OCO2 | -15 | -14 | 1 | / | -38 | 0.0094 | 0.0061 | 0.029 | 0.0076 | 0.021 | 0.0093
SMILES | Yeast lifespan up | WT yeast gro inh | RAM network inh | Cl transport mod | BB579 growth dn | KCC2 secondary | KCC2 bumet counter | KCC2 sec2 | HEK293 Tl flux | KCC2 retest ouab | HEK counter2
CC(=O)SC(C)CC(=O)NCc1ccccc1 (stereo not drawn) | -6 | 10 | 2 | -0.57 | -4 | / | / | / | / | / | /
Cc1noc(C)c1COC(=O)COc1ccc(C#N)cc1 | / | -12 | 2 | 0.032 | / | / | / | / | / | / | /
O=C(NC(=S)NCCC1=CCCCC1)c1cccnc1 | / | 44 | 0 | 14* | / | 0.0098 | 0.036* | 0.031 | 0.013* | ? | 0.011*
COc1cc(NC(=S)NCCc2ccccc2)c(OC)cc1NC(=O)C(C)C | / | / | / | 0.15 | / | / | / | / | / | / | /
O=c1oc2ccccc2c(Nc2cccc(O)c2)c1[N+](=O)[O-] | -6 | / | 1 | / | 8 | / | / | / | / | / | /
CC(C)(C)c1ccc(Oc2ccc(NC(=O)CCCC(=O)O)cn2)cc1 | / | / | / | 1.8 | / | / | / | / | / | / | /
N#Cc1c(NC(=O)CN2C(=O)c3ccccc3C2=O)oc(-c2ccccc2)c1-c1ccccc1 | / | / | / | -0.7 | / | / | / | / | / | / | /
Cc1ccc(OCCC(=O)OCC(=O)N2c3ccccc3CC2C)cc1 (stereo not drawn) | -10 | -1 | 3 | -5.1* | -9 | 0.0077 | 0.0049 | 0.025* | 0.0072 | 0.017* | 0.0096
CC(=O)c1cc(NC(=O)c2cccc(C(F)(F)F)c2)c(=O)oc1/C=C/N(C)C | 0 | -5 | 3 | -2.2 | -35 | / | / | / | / | / | /
Cc1noc(C)c1CSCC(=O)OCC(=O)NC1CCCCC1 | -4 | 0 | 1 | / | -33 | 0.0068 | ? | 0.03 | 0.0072 | 0.018 | 0.011
O=C(NCCc1cn2ccccc2n1)c1cc(COc2c(F)cccc2F)on1 | / | 8 | 2 | -4* | / | ? | ? | ? | 0.0079 | 0.016* | 0.0097
Cc1ccc(-c2nn(Cc3ccccc3)cc2/C=C/C(=O)O)cc1C | 0 | 2 | 7 | -8.1* | -24 | 0.008 | 0.005 | 0.021* | 0.008 | 0.011* | 0.01
